Results: ChEMBL document CHEMBL4715748, “Synthesis and biological investigation of new equatorial (β) stereoisomers of 3-aminotropane arylamides with atypical antipsychotic profile” (Bioorg Med Chem, 2016)

Tests used:
D(2) dopamine receptor = D(2) dopamine receptor (Rattus norvegicus, UniProt P61169); experiment: Displacement of [3H] Spiperone from rat striatum dopamine D2 receptor measured after 30 mins by liquid scintillation counter method
How it was run: (§1)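 Competition binding in rat brain tissue membranes against D2, 5-HT1A and 5-HT2A sites; Ki reported as mean ± S.E.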

[1] = biological target: T1, 5-hydroxytryptamine receptor 1A (Rattus norvegicus, UniProt P19327); experiment: Displacement of [3H]-8-OH-DPAT from rat cerebral cortex 5HT1A receptor measured after 15 mins by liquid scintillation counter method
T1 sequence (P19327 whole entry): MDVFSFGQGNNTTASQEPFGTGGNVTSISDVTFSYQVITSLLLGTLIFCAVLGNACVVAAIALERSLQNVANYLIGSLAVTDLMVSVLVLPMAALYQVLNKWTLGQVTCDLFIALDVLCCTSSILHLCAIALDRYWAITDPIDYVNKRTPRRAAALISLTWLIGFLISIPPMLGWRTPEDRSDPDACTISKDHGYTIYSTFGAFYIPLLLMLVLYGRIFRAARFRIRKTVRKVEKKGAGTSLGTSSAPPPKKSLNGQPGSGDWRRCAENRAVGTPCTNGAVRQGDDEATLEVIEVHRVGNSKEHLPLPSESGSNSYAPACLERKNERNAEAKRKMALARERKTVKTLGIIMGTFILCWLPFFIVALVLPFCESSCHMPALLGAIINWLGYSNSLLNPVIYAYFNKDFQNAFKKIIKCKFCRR

[2] = biological target: 5-hydroxytryptamine receptor 2A (Rattus norvegicus, UniProt P14842); experiment: Displacement of [3H]-ketanserin from rat cerebral cortex 5HT2A receptor measured after 20 mins by liquid scintillation counter method; how it was run: as §1
Chain of 5-hydroxytryptamine receptor 2A (P14842 whole entry): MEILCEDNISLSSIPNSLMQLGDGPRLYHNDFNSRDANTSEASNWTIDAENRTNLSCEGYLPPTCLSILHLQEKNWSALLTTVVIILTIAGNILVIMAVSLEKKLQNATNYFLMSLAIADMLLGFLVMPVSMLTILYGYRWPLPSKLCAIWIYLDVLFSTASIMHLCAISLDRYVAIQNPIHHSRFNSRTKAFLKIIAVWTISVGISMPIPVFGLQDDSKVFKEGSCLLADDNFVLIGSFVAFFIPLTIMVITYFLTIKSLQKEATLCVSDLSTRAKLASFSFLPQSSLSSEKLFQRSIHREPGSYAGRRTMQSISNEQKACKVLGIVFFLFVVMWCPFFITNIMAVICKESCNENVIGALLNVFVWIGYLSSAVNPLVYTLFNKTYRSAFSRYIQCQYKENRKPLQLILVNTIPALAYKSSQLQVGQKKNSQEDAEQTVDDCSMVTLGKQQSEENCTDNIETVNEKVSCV

[3] = biological target: Dopamine D2 receptor and Serotonin 2a receptor (D2 and 5HT2a) (Rattus norvegicus) (UniProt P61169+P14842); experiment: Ratio of pKi for displacement of [3H]-ketanserin from rat cerebral cortex 5HT2A receptor measured after 20 mins by liquid scintillation counter method to pKi for displacement of [3H] Spiperone from rat striatum dopamine D2 receptor measured after 30 mins by liquid scintillation counter method
Chain of Dopamine D2 receptor and Serotonin 2a receptor (D2 and 5HT2a) (Rattus norvegicus) (P14842 whole entry, looked up): as the sequence (P14842 whole entry) above
Chain of Dopamine D2 receptor and Serotonin 2a receptor (D2 and 5HT2a) (Rattus norvegicus) (P61169 whole entry, looked up): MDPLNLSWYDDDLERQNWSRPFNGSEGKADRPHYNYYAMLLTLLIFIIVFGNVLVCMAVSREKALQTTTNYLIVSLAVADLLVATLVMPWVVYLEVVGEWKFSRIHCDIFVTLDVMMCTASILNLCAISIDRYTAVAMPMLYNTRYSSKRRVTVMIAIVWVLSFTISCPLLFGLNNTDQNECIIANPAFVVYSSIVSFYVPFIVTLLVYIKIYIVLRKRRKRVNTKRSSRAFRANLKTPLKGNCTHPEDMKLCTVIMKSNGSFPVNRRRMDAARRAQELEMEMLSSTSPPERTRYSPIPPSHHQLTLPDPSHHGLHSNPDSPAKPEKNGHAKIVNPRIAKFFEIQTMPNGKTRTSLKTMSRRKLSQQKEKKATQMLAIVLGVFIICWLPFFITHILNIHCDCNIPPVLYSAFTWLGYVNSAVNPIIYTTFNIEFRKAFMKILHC
How it was run: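 Ratio of pKi values, 5-HT2A over D2, computed from competition radioligand binding in rat brain tissue.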

[4] = Effect on body temperature in Swiss Albino mouse assessed as rectal body temperature at 10 mg/kg, ip measured after 30 mins by thermometer (reference value: 0.16 to 0.33 degreeC); assay type: organism-based; conditions: in vivo, 0.5 h
[5] = Effect on body temperature in Swiss Albino mouse assessed as rectal body temperature at 20 mg/kg, ip measured after 30 mins by thermometer (reference value: 0.16 to 0.33 degreeC); assay type: ADME, organism-based; conditions: in vivo, 0.5 h
[6] = Effect on body temperature in Swiss Albino mouse assessed as rectal body temperature at 10 mg/kg, ip measured after 90 mins by thermometer (reference value: 0.18 to 0.63 degreeC); assay type: ADME, organism-based; conditions: in vivo, 1.5 h
[7] = Effect on body temperature in Swiss Albino mouse assessed as rectal body temperature at 20 mg/kg, ip measured after 90 mins by thermometer (reference value: 0.18 to 0.63 degreeC); assay type: ADME, organism-based; conditions: in vivo, 1.5 h
[8] = Effect on body temperature in Swiss Albino mouse assessed as rectal body temperature at 10 mg/kg, ip measured after 120 mins by thermometer (reference value: 0.15 to 1.11 degreeC); assay type: organism-based; conditions: in vivo, 2 h
[9] = Effect on body temperature in Swiss Albino mouse assessed as rectal body temperature at 20 mg/kg, ip measured after 120 mins by thermometer (reference value: 0.15 to 1.11 degreeC); assay type: ADME, organism-based; conditions: in vivo, 2 h
Mus musculus [10] = experiment: Effect on 8-OH-DPAT-induced hypothermia in Swiss albino mouse assessed as change in rectal body temperature at 10 mg/kg, ip pretreated with compound for 45 mins followed by 8-OH-DPAT challenge and measured after 30 min by thermometer (reference value: -1.36 to -1.12 degreeC); assay type: functional, organism-based; conditions: time 75.0 min
Mus musculus [11] = experiment: Effect on 8-OH-DPAT-induced hypothermia in Swiss albino mouse assessed as change in rectal body temperature at 20 mg/kg, ip pretreated with compound for 45 mins followed by 8-OH-DPAT challenge and measured after 45 min by thermometer (reference value: -1.04 to -0.78 degreeC); assay type: functional, organism-based; conditions: time 90.0 min
Mus musculus [12] = experiment: Effect on 8-OH-DPAT-induced hypothermia in Swiss albino mouse assessed as change in rectal body temperature at 20 mg/kg, ip pretreated with compound for 45 mins followed by 8-OH-DPAT challenge and measured after 60 min by thermometer (reference value: -0.66 to -0.5 degreeC); assay type: functional, organism-based; conditions: time 105.0 min
[13] = Effect on 8-OH-DPAT-induced lower lip retraction in Wistar rat at 10 mg/kg, ip pretreated with compound for 45 mins followed by 8-OH-DPAT challenge and measured after 15 mins (reference value: 2.7 to 2.8); assay type: functional; conditions: time 60 min, 1 h
[14] = Effect on 8-OH-DPAT-induced lower lip retraction in Wistar rat at 20 mg/kg, ip pretreated with compound for 45 mins followed by 8-OH-DPAT challenge and measured after 15 mins (reference value: 2.7 to 2.8); assay type: functional; conditions: time 60 min, 1 h
Mus musculus [15] = experiment: Antipsychotic activity Swiss Albino mouse assessed as inhibition of DOI-induced head twitching by measuring number of episodes at 5 mg/kg, ip administered 30 mins prior to DOI stimulation (reference value: 19.63 to 19.88); assay type: functional; conditions: 0.5 h
How it was run: (§2)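 Male Albino Swiss mice (24–28 g) were habituated to sawdust-lined cages 20 min before the first treatment. Compounds were suspended in 1% aqueous Tween 80 and given i.p. 30 min before (±)-DOI, 2.5 mg/kg i.p. in aqueous solution. Head twitches were counted blind over 20 min, n=8 per group, mean ± SEM, one-way ANOVA with Dunnett's test.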

Mus musculus [16] = experiment: Antipsychotic activity Swiss Albino mouse assessed as inhibition of DOI-induced head twitching by measuring number of episodes at 10 mg/kg, ip administered 30 mins prior to DOI stimulation (reference value: 19.63 to 19.88); assay type: functional; conditions: 0.5 h; how it was run: as §2
[17] = Metabolic stability in pooled human liver microsomes assessed as parent compound remaining at 2.5 uM incubated for 45 mins in presence of NADPH by LC-MS analysis; assay type: ADME, Microsome; conditions: read-out: Stabilty
How it was run: (§3)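 Compound at 2.5 μM (added from 100 μM stock in 50/50 acetonitrile/water) with 1 mg/mL pooled human liver microsomes and 250 μM NADPH in 0.1 M potassium phosphate pH 7.4 at 37 °C after 5-min preincubation. Sampled at 5, 10, 15, 30, 45 min into ice-cold acetonitrile with atropine internal standard; parent quantified by LC-MS (ESI+, [M+H]+); no-NADPH controls; half-time derived.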

[18] = Half life in pooled human liver microsomes assessed as parent compound remaining at 2.5 uM measured up to 45 mins in presence of NADPH by LC-MS analysis; assay type: ADME, Microsome; how it was run: as §3
[19] = Metabolic stability in pooled human liver microsomes at 2.5 uM measured over 45 mins in presence of NADPH by LC-MS analysis; assay type: ADME, Microsome; conditions: 0.75 h; how it was run: as §3
Mus musculus [20] = experiment: Antipsychotic activity Swiss Albino mouse assessed as inhibition of DOI-induced head twitching by measuring number of episodes at 1.25 mg/kg, ip administered 30 mins prior to DOI stimulation (reference value: 19.63 to 19.88); assay type: functional; conditions: 0.5 h; how it was run: as §2

Chain of D(2) dopamine receptor (P61169 whole entry): as the sequence (P61169 whole entry, looked up) above

## O=C(NC1CC2CCC(C1)N2Cc1cccc(Br)c1)c1ccc2ccccc2c1 (stereo unspecified)
D(2) dopamine receptor
  Ki: 11.6 nM
[1]
  Ki: 200 nM
[2]
  Ki: 106 nM
[3]
  Ratio pKi: 0.88
[4]
  deltaT: -0.2 °C
[5]
  deltaT: -0.3 °C
[6]
  deltaT: 0.64 °C
[7]
  deltaT: 0.36 °C
[8]
  deltaT: 1.14 °C
[9]
  deltaT: 1.23 °C
Mus musculus [10]
  deltaT: -1.62 °C
Mus musculus [11]
  deltaT: -1.25 °C
Mus musculus [12]
  deltaT: -0.58 °C
[13]
  Activity: 2.4
[14]
  Activity: 2.5
Mus musculus [15]
  Activity: 13.88
Mus musculus [16]
  Activity: 11.88
[17]
  remaining at 0.75 h, 2.5 µM: > 50%
[18]
  half-life at 2.5 µM: > 45 min
[19]
  Stabilty: Stable

## O=C(NC1CC2CCC(C1)N2Cc1cccc(F)c1)c1ccc2ccccc2c1 (stereo unspecified)
D(2) dopamine receptor
  Ki: 214 nM
[1]
  Ki: 211 nM
[2]
  Ki: 102 nM
[3]
  Ratio pKi: 1.05
[4]
  deltaT: -0.17 °C
[5]
  deltaT: -0.36 degrees C
[6]
  deltaT: 0.47 °C
[7]
  deltaT: 0.2 °C
[8]
  deltaT: 0.74 °C
[9]
  deltaT: 0.81 °C
Mus musculus [10]
  deltaT: -1.37 °C
Mus musculus [11]
  deltaT: -1.53 °C
Mus musculus [12]
  deltaT: -1.08 °C
[13]
  Activity: 2.4
[14]
  Activity: 2.3
Mus musculus [20]
  Activity: 2.3
Mus musculus [15]
  Activity: 3.88
Mus musculus [16]
  Activity: 2.38
[17]
  remaining at 0.75 h, 2.5 µM: > 50%
[18]
  half-life at 2.5 µM: > 45 min
[19]
  Stabilty: Stable

## O=C(NC1CC2CCC(C1)N2Cc1ccc(F)cc1)c1ccc2ccccc2c1 (stereo unspecified)
D(2) dopamine receptor
  Ki: 137 nM
[1]
  Ki: 218 nM
[2]
  Ki: 209 nM
[3]
  Ratio pKi: 0.97
[4]
  deltaT: -0.17 °C
[5]
  deltaT: -0.33 °C
[6]
  deltaT: 0.44 °C
[7]
  deltaT: 0.23 °C
[8]
  deltaT: 0.59 °C
[9]
  deltaT: 0.54 °C
Mus musculus [10]
  deltaT: -1.32 °C
Mus musculus [11]
  deltaT: -1.43 °C
Mus musculus [12]
  deltaT: -1 °C
[13]
  Activity: 2.5
[14]
  Activity: 2.4
Mus musculus [20]
  Activity: 12.63
Mus musculus [15]
  Activity: 5
Mus musculus [16]
  Activity: 5.38
[17]
  remaining at 0.75 h, 2.5 µM: > 50%
[18]
  half-life at 2.5 µM: > 45 min
[19]
  Stabilty: Stable

## O=C(NC1CC2CCC(C1)N2Cc1cccc(Cl)c1)c1ccc2ccccc2c1 (stereo unspecified)
D(2) dopamine receptor
  Ki: 3.6 nM
[1]
  Ki: 298 nM
[2]
  Ki: 136 nM
[3]
  Ratio pKi: 0.81
[4]
  deltaT: 0.17 °C
[5]
  deltaT: -0.38 °C
[6]
  deltaT: 0.84 °C
[7]
  deltaT: 0.41 °C
[8]
  deltaT: 1.16 °C
[9]
  deltaT: 1 °C
Mus musculus [10]
  deltaT: -1.22 °C
Mus musculus [11]
  deltaT: -2.22 °C
Mus musculus [12]
  deltaT: -1.57 °C
[13]
  Activity: 2.6
[14]
  Activity: 2.1
Mus musculus [15]
  Activity: 13.13
Mus musculus [16]
  Activity: 8.75
[17]
  remaining at 0.75 h, 2.5 µM: > 50%
[18]
  half-life at 2.5 µM: > 45 min
[19]
  Stabilty: Stable

## Cc1cccc(CN2C3CCC2CC(NC(=O)c2ccc4ccccc4c2)C3)c1 (stereo unspecified)
D(2) dopamine receptor
  Ki: 3.3 nM
[1]
  Ki: 182 nM
[2]
  Ki: 231 nM
[3]
  Ratio pKi: 0.78
[4]
  deltaT: -0.02 °C
[5]
  deltaT: 0.04 °C
[6]
  deltaT: 0.35 °C
[7]
  deltaT: 0.2 °C
[8]
  deltaT: 0.27 °C
[9]
  deltaT: 0.24 °C
Mus musculus [10]
  deltaT: -0.97 °C
Mus musculus [11]
  deltaT: -2.08 °C
Mus musculus [12]
  deltaT: -1.5 °C
[13]
  Activity: 2.3
[14]
  Activity: 2.3
Mus musculus [20]
  Activity: 15.63
Mus musculus [15]
  Activity: 10
Mus musculus [16]
  Activity: 2.38
[18]
  half-life at 2.5 µM: 30 min
